This note sets out measurements from ChEMBL document CHEMBL2417496, “Novel selective inhibitors of aminopeptidases that generate antigenic peptides” (Bioorg Med Chem Lett, 2013).

Assay [1] concerns the target T1, Endoplasmic reticulum aminopeptidase 2 (Homo sapiens, UniProt Q6P179). Description: Inhibition of recombinant ERAP2 (unknown origin) expressed in baculovirus-infected Hi5 insect cells assessed as L-Arginyl-7-amido-4-methyl coumarin hydrolysis to 7-amido-4-methyl coumarin after 5 to 10 mins by fluorescence assay.
The target in assay [2] is T1, Endoplasmic reticulum aminopeptidase 2. Description: Inhibition of recombinant ERAP2 (unknown origin) expressed in baculovirus-infected Hi5 insect cells assessed as L-Arginyl-7-amido-4-methyl coumarin hydrolysis to 7-amido-4-methyl coumarin at 50 to 100 uM after 5 to 10 mins by fluorescence assay relative to control. The gist of the method: (§1)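 ERAP2 was made as a recombinant protein in baculovirus-infected Hi5 insect cells and purified by affinity chromatography. Activity was monitored fluorogenically as the rate of R-AMC hydrolysis. Inhibitor was titrated, and inhibition was also examined at 50 μM and across 50–100 μM.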

Assay [3] addresses Endoplasmic reticulum aminopeptidase 1 (Homo sapiens) (UniProt Q9NZ08). Description: Inhibition of recombinant ERAP1 (unknown origin) expressed in baculovirus-infected Hi5 insect cells assessed as L-Leucine-7-amido-4-methyl coumarin hydrolysis to 7-amido-4-methyl coumarin at 50 uM after 5 to 10 mins by fluorescence assay. The gist of the method: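 ERAP1 was made as a recombinant protein in Hi5 insect cells infected with recombinant baculovirus and affinity-purified to homogeneity. Activity was followed as the kinetics of hydrolysis of the fluorogenic substrate L-AMC. Inhibitor was titrated at increasing amounts, and single-point inhibition was checked at 50 μM.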

Assay [4] has as its target T1, Endoplasmic reticulum aminopeptidase 2. Description: Inhibition of recombinant ERAP2 (unknown origin) expressed in baculovirus-infected Hi5 insect cells assessed as L-Arginyl-7-amido-4-methyl coumarin hydrolysis to 7-amido-4-methyl coumarin at 50 uM after 5 to 10 mins by fluorescence assay. In a few lines: as §1
For assay [5], the target named is T2, Leucyl-cystinyl aminopeptidase (Homo sapiens, UniProt Q9UIQ6). Nature of the assay: Inhibition of human recombinant IRAP expressed in HeLa cells assessed as L-Leucine-7-amido-4-methyl coumarin hydrolysis to 7-amido-4-methyl coumarin after 5 to 10 mins by fluorescence assay. The assay is classed as cell-based.
T2 sequence (Q9UIQ6 whole entry): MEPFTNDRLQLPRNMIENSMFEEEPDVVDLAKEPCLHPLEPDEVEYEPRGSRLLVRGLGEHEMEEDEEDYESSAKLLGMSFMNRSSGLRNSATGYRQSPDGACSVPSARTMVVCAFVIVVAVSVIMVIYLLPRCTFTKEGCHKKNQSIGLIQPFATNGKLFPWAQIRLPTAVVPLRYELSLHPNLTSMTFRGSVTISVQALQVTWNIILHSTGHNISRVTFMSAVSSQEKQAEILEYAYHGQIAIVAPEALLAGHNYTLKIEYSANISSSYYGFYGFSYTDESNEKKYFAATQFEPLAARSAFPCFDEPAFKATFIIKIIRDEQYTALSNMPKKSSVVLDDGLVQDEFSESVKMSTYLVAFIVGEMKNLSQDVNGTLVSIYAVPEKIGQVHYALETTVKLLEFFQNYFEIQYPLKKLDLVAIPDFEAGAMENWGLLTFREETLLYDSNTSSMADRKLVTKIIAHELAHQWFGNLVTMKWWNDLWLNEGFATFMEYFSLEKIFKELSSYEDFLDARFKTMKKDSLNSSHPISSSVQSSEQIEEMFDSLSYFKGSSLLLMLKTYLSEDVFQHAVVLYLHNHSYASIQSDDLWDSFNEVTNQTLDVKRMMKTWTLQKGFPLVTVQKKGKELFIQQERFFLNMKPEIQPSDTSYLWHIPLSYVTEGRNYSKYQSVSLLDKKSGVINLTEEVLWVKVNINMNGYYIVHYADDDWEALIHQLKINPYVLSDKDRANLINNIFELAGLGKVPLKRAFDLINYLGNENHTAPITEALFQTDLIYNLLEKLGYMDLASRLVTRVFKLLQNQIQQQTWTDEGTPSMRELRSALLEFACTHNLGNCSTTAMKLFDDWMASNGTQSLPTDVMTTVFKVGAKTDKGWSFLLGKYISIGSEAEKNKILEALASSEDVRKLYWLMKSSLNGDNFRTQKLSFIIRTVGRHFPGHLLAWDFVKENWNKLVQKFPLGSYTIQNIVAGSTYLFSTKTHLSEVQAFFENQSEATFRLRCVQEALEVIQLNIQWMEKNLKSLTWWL
Assay [6] addresses T2, Leucyl-cystinyl aminopeptidase. Description: Inhibition of human recombinant IRAP expressed in HeLa cells assessed as L-Leucine-7-amido-4-methyl coumarin hydrolysis to 7-amido-4-methyl coumarin at 50 to 100 uM after 5 to 10 mins by fluorescence assay relative to control. The assay is classed as cell-based.

The source made the active and inactive calls. The rule behind the calls is not given here.

Sequence of Endoplasmic reticulum aminopeptidase 1 (Homo sapiens) (Q9NZ08 whole entry): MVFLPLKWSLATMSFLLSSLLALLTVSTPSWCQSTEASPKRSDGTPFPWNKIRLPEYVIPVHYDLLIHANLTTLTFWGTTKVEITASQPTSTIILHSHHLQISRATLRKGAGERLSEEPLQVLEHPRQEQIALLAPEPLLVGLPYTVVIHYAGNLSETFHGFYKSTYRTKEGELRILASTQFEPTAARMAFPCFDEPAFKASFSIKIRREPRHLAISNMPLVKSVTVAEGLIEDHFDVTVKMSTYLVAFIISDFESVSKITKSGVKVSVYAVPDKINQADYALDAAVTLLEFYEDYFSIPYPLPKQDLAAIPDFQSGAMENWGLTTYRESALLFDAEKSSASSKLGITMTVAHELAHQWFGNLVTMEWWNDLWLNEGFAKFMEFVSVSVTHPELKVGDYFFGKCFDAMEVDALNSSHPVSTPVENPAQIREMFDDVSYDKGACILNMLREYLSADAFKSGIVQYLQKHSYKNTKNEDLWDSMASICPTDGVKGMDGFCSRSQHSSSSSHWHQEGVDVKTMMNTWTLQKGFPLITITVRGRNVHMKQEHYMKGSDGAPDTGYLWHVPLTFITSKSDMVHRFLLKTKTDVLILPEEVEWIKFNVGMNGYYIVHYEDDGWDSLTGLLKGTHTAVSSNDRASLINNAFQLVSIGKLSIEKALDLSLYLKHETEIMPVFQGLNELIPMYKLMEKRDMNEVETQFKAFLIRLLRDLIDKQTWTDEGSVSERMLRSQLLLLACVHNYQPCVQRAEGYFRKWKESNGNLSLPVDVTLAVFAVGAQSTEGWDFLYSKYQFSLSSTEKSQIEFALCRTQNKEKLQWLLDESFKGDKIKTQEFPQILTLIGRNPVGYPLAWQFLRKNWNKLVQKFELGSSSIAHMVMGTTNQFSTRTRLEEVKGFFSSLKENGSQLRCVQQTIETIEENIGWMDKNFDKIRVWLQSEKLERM
T1 sequence (Q6P179 whole entry): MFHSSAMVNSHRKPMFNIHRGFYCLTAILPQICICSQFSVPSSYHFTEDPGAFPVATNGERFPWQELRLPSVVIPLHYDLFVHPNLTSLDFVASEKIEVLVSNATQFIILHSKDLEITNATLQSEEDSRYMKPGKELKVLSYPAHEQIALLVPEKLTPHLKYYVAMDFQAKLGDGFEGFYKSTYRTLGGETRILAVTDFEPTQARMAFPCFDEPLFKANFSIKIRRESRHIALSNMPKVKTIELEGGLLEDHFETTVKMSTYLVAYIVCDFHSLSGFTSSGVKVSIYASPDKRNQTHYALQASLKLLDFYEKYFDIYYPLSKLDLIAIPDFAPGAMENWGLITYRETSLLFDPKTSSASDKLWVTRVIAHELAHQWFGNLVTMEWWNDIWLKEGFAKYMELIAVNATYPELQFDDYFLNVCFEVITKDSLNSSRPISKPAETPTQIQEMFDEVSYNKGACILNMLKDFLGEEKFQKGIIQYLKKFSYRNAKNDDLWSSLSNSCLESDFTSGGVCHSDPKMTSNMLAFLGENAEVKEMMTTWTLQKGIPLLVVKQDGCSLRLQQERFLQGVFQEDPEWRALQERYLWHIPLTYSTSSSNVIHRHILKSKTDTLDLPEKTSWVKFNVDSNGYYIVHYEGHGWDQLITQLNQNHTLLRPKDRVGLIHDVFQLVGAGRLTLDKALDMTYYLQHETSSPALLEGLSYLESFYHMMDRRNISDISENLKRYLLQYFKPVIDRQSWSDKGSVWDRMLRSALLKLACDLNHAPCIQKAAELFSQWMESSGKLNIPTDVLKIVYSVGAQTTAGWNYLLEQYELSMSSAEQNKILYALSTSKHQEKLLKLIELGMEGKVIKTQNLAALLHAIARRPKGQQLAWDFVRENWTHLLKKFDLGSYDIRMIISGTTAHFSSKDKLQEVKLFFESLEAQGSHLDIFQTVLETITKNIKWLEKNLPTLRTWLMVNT

One may read the IC50 as the midpoint of a concentration-inhibition curve. For orientation: inhibition means the relative decrease from the control value, in per cent. On to `COC(=O)c1ccc(N)c(NC(=O)[C@@H](N)CCc2ccccc2)c1`, for which the IC50 in assay [1] was > 100 µM. For the same molecule, the inhibition in assay [2] is < 20%. Besides, in assay [3], the inhibition result is “inactive”.
`COC(=O)[C@H](CCCNC(=N)N)NC(=O)c1ccc(N)c(NC(=O)[C@@H](N)CCc2ccccc2)c1`: the inhibition result in assay [3] and in assay [4] was “inactive” throughout.
As for `COC(=O)[C@H](Cc1ccc(O)cc1)NC(=O)c1ccc(N)c(NC(=O)[C@@H](N)CCc2ccccc2)c1`, the IC50 in assay [1] is > 100 µM. The inhibition in assay [2] is < 20%.
In the case of `COC(=O)[C@@H](NC(=O)c1ccc(N)c(NC(=O)[C@@H](N)CCc2ccccc2)c1)[C@@H](C)O`, the inhibition entry in assay [3] and in assay [4] was “inactive” in each case.
On to `CC(C)[C@H](NC(=O)c1ccc(N)c(NC(=O)[C@@H](N)CCc2ccccc2)c1)C(=O)O`, for which the IC50 in assay [5] was > 100 µM. Besides, in assay [6], the inhibition was < 20%. The inhibition entry in assay [3] and in assay [4] was “inactive” in each case.
As for `COC(=O)[C@H](C)NC(=O)c1ccc(N)c(NC(=O)[C@@H](N)CCc2ccccc2)c1`, the inhibition result in assay [3] and in assay [4] was “inactive” in each case.
Take `Nc1ccc(C(=O)O)cc1NC(=O)[C@@H](N)CCc1ccccc1`: the IC50 in assay [5] and in assay [1] was > 100 µM each time. The inhibition in assay [2] and in assay [6] was < 20% in each case. For the same molecule, the inhibition entry in assay [3] is “inactive”.
For the molecule `Nc1ccc(C(=O)N[C@@H](Cc2c[nH]c3ccccc23)C(=O)OCc2ccccc2)cc1NC(=O)[C@@H](N)CCc1ccccc1`, the inhibition result in assay [3] was “inactive”.
